According to ChEMBL document CHEMBL3779886, “Cassane Diterpenoids from the Pericarps of Caesalpinia bonduc” (J Nat Prod, 2016):
Active and inactive are the calls of the source.

How the values were obtained:
Type in all cases: functional, cell-based
SH-SY5Y [1] = experiment: Neuroprotective activity against amyloid beta(25 to 35)-induced toxicity in human SH-SY5Y cells assessed as cell viability at 1 to 10 uM pretreated for 2 hrs followed by protein addition measured after 24 hrs by MTT assay
Method in brief: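 Cells: high-passage SH-SY5Y (ATCC), 37 °C, 5% CO2. 2 h pretreatment with compound at 1 or 10 μM, or EGCG 10 μM, then 10 μM Aβ25−35 for 24 h with compound still present. MTT at 0.5 mg/mL final for 4 h, 37 °C; DMSO dissolution; read at 490 nm. Means ± SD, one-way ANOVA, p < 0.05.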

SH-SY5Y [2] = experiment: Neuroprotective activity against H2O2-induced toxicity in human SH-SY5Y cells assessed as cell viability at 1 to 10 uM pretreated for 2 hrs followed by H2O2 addition measured after 24 hrs by MTT assay
Method in brief: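 High-passage SH-SY5Y cells (ATCC), 37 °C, 5% CO2. Pretreatment for 2 h with compound at 1 or 10 μM, or N-acetylcysteine 300 μM, then 100 μM H2O2 for 24 h. Viability by MTT (0.5 mg/mL final, 4 h, 37 °C), DMSO solubilization, absorbance 490 nm. Means ± SD, one-way ANOVA, p < 0.05.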

SH-SY5Y [3] = experiment: Neuroprotective activity against OGD-induced toxicity in human SH-SY5Y cells assessed as cell viability at 1 to 10 uM pretreated for 2 hrs followed by OGD induction for 1 hr measured after 24 hrs by MTT assay
Method in brief: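 SH-SY5Y cells (high passage, ATCC) kept at 37 °C, 5% CO2. Pretreated with compound for 2 h, then OGD exposure (1 mg/mL as printed) for 1 h, followed by 24 h normal culture. Glucose-fed cells under normal conditions served as controls. MTT 0.5 mg/mL final, 4 h, 37 °C; DMSO; A490. Means ± SD, one-way ANOVA.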

Measured: Activity

COC(=O)[C@@H]1c2ccoc2C[C@H]2[C@H]1[C@@H](O)[C@H](OC(C)=O)[C@@]1(O)C(C)(C)CC[C@H](O)[C@]21C
inactive: all assays above

COC(=O)[C@@H]1c2ccoc2C[C@H]2[C@H]1[C@@H](OC(C)=O)[C@H](O)[C@@]1(O)C(C)(C)CCC(=O)[C@]21C
inactive: all assays above

COC(=O)[C@@H]1c2ccoc2C[C@H]2[C@H]1[C@@H](O)[C@H](OC(C)=O)[C@@]1(O)C(C)(C)CCC(=O)[C@]21C
inactive: all assays above

C=C1c2ccoc2C[C@H]2[C@H]1CC[C@@]1(O)C(C)(C)[C@H](OC(C)=O)[C@H](OC(C)=O)[C@H](OC(C)=O)[C@]21C
inactive: all assays above

COC(=O)[C@@H]1c2ccoc2C[C@H]2[C@H]1[C@@H](OC(C)=O)[C@H](OC(C)=O)[C@@]1(O)C(C)(C)CCC[C@]21C
inactive: all assays above

CC(=O)O[C@@H]1[C@@H]2[C@H](Cc3occc3[C@@]2(C)O)[C@@]2(C)[C@@H](OC(C)=O)C[C@H](C)[C@@]3(C)O[C@@]23[C@H]1OC(C)=O
inactive: all assays above

CC(=O)O[C@@H]1[C@@H]2[C@H](Cc3occc3[C@@]2(C)O)[C@@]2(C)[C@@H](OC(C)=O)CC(C)=C(C)[C@]2(O)[C@H]1OC(C)=O
inactive: all assays above

C=C1c2ccoc2C[C@H]2[C@H]1[C@@H](OC(C)=O)[C@H](OC(C)=O)[C@@]1(O)C(C)(C)CCC(=O)[C@]21C
inactive: all assays above

COC(=O)[C@@H]1c2ccoc2C[C@H]2[C@H]1[C@@H](OC(C)=O)[C@H](OC(C)=O)[C@@]1(O)C(C)(C)CC[C@H](O)[C@]21C
inactive: all assays above
